The source of these data is publication PMC3914721 (Biochemistry, 2013).

SMILES strings stand for the structures. Several values for one entry are separate records, joined by “and”; a condition that tells them apart may be missing. Equal values may be shown once. Read-outs that look alike come from different tables or passages of the source. Some results are limits rather than exact numbers.

Data set [1] deals with T1, Ms sGC-NT21 (Manduca sexta, UniProt O77106). The data set is classed as binding. Particulars: for Kint (CO) cooperativity factor: from global fitting.
Data set [2] has as its target T2, Ms sGC-NT13 (Manduca sexta, UniProt O77106). Type of data set: binding.
For another data set, the target named is Ms sGC-NT (Manduca sexta, UniProt O77106). Briefly: Stimulator binding to Ms sGC-NT constructs, summary over constructs and methods. As to conditions: for Effect of α1 H-NOX removal on stimulator binding (Ms sGC-NT21 vs Ms sGC-NT13): unliganded proteins.
A further data set concerns the target Ms sGC-NT21-CO (Manduca sexta, UniProt O77106). Briefly: Soret band shift titration of CO-saturated protein. The data set is classed as binding.
The target in data set [3] is T2, Ms sGC-NT13. In words: CO titration monitoring the CO-bound Soret band. Type of data set: binding. As to conditions: for Kd^CO/Kd^CO′ cooperativity factor: ratio of CO dissociation constants without and with compound. Put shortly: (§1)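 CO titrations were run at room temperature in 50 mM potassium phosphate pH 7.4, 100 mM KCl, 5% glycerol, at several YC-1 concentrations (0–50 μM). NT21 used a 10 cm cuvette with 0.1 μM protein; NT13 used a 1 cm cuvette with 1 μM protein. A four-state cooperative model was globally fit to normalized absorbance changes at 423 and 433 nm, giving Ka^CO, Ka^YC-1 and Kint. Kd^CO′ is the inverse of Ka^CO·Kint.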

Data set [4] deals with pre-constricted aortic rings. Particulars: read-out: EC50 to stimulate sGC in pre-constricted aortic rings; cited from earlier work.
The next data set addresses Ms sGC-NT13-CO (Manduca sexta, UniProt O77106). In words: Soret band shift titration of CO-saturated protein. The data set is classed as binding.
The target of data set [5] is T1, Ms sGC-NT21. Briefly: CO titration monitoring the CO-bound Soret band. The data set is classed as binding. Particulars: for Kd^CO/Kd^CO′ cooperativity factor: ratio of CO dissociation constants without and with compound. Put shortly:
as §1

In another data set the target is T3, Bt sGC β1(1–197) (Bos taurus, UniProt P16068).
T3 sequence (P16068 1-197): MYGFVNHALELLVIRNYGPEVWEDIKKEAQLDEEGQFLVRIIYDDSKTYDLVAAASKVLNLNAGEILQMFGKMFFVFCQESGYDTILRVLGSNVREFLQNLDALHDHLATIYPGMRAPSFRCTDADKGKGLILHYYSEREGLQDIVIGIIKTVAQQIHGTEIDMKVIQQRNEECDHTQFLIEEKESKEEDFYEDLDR
Briefly: CO titration monitoring the CO-bound Soret band. The data set is classed as binding, Bos taurus (bovine). Put shortly:
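Bovine β1 H-NOX construct was expressed in E. coli BL21(DE3)pRIPL with δ-aminolevulinic acid and ferric citrate. It was purified by Q-FF, S75 and second Q-FF chromatography and prepared in Ar-purged buffer with excess dithionite. CO from a saturated solution was titrated by gas-tight syringe into the septum-capped cuvette while the CO-bound Soret band was followed. Data were fit to a single-site saturation model.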

For the next data set, the target named is Ms sGC-NT2. As to conditions: read-out: Kd^CO, no stimulator, cited from earlier work.
The target of a further data set is Hs sGC (full length). As to conditions: read-out: Kd^CO; no stimulator; ref 77; cited from earlier work.
In a further data set the target is T4, Ms sGC β1(1–380) (Manduca sexta, UniProt O77106).
T4 sequence (O77106 1-380): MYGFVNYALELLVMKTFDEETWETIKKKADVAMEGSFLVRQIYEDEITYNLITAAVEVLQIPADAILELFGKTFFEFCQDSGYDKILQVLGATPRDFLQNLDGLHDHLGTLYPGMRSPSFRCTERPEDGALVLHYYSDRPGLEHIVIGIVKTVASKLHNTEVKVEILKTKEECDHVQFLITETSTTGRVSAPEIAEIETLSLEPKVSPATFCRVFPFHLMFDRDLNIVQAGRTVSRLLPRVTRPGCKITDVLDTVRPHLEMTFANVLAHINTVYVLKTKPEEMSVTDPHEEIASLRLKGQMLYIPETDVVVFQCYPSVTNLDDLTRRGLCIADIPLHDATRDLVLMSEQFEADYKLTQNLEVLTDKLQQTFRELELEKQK
In words: CO titration monitoring the CO-bound Soret band. Type of data set: binding. As to conditions: for Kd: read-out: Kd^CO. Put shortly: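 Ms β1(1–380) was expressed in E. coli Rosetta pLysS with 25 μM δ-aminolevulinic acid. It was purified by anion exchange, Ni-NTA (EDTA elution) and S200 gel filtration, where it ran as a monomer, then prepared in Ar-purged buffer with excess dithionite. CO from a saturated solution was titrated into a septum-capped 10 cm cuvette, the CO-bound Soret band was followed, and data were fit to a single-site saturation model.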

For data set [6], the target named is heterodimeric sGC proteins. Briefly: CO binding to heterodimeric sGC proteins, summary over constructs. Also noted: species or system Manduca sexta. As to conditions: read-out: Kd^CO, range over heterodimeric proteins; absence of YC-1. In outline:
(§2)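 CO from a saturated solution was added by gas-tight syringe to protein in septum-capped 1 or 10 cm cuvettes. The appearance of the CO-bound Soret absorption band was followed, and data were fit to a single-site saturation ligand-binding model.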

Data set [7] deals with Bt sGC (full length). Particulars: read-out: Kd^CO, no stimulator, cited from earlier work.
Another data set addresses T5, Bt sGC β1(1–359) (Bos taurus, UniProt P16068).
T5 sequence (P16068 1-359): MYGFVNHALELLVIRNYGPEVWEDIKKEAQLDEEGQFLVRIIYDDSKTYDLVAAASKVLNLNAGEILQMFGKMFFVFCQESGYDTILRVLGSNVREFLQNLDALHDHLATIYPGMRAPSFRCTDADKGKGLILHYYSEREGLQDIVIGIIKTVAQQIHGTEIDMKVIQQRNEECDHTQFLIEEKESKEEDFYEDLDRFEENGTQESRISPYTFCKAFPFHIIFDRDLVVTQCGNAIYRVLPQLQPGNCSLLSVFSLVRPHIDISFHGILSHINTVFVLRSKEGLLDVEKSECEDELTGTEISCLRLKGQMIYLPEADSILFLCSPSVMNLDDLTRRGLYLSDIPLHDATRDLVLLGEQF
In words: CO titration monitoring the CO-bound Soret band. Type of data set: binding, Bos taurus (bovine). Particulars: read-out: Kd^CO; no stimulator; 1 μM protein. Put shortly:
as §2

The target of a further data set is Ms sGC-NT19. Particulars: read-out: Kd^CO; no stimulator; ref 43; cited from earlier work.
In data set [8] the target is Bt sGC (full length). Particulars: read-out: Kd^YC-1′, +CO; measured in the presence of GTP; cited from earlier work.
The target in a further data set is T6, Ms sGC α1 PAS (Manduca sexta, UniProt O77105).
T6 sequence (O77105 279-404): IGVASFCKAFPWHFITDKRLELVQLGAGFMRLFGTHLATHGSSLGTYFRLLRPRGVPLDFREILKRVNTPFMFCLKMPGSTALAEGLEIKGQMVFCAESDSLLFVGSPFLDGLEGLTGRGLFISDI
Briefly: Fluorescence anisotropy of YC-1. The data set is classed as binding. On the technique in general: Fluorescence polarisation rises when a labelled molecule tumbles more slowly, as on binding a larger partner.

A further data set concerns sGC. Particulars: cited from earlier work.
The next data set deals with Ms sGC β1 (1–380). Briefly: Soret band shift on YC-1 addition. The data set is classed as binding, Manduca sexta. Particulars: CO-saturated protein.
Another data set concerns β1 PAS domain. In words: Fluorescence anisotropy of YC-1. Particulars: 2 μM YC-1, 20 °C; likely non-specific. Type of data set: binding, Manduca sexta.
Another data set concerns lysozyme. In words: Fluorescence anisotropy of YC-1. The data set is classed as binding. Particulars: 2 μM YC-1, 20 °C.

One may read the Kd as the free concentration of one partner at which half of the binding sites on the other are occupied at equilibrium, for simple one-to-one binding. In general, EC50 refers to the concentration needed to bring the measured effect to its halfway point. Turning to `Nc1nc(-c2nn(Cc3ccccc3F)c3ncccc23)ncc1C1CC1` [BAY 41–2272], the Kd on Ms sGC-NT21 [1] was 30 ± 10 nM; on Ms sGC-NT13 [2] (Kd^BAY, −NO/CO, estimated assuming linked equilibria: (Kd^CO/Kd^CO′) Kd^BAY′), 17 ± 3 µM; at Ms sGC-NT21-CO it was 90 ± 20 nM; at Ms sGC-NT13-CO, 80 ± 10 nM. For the same compound, the “Kint (CO) cooperativity factor” value on Ms sGC-NT21 [1] was found to be 58 ± 7. Further, in the data set “Aqueous solubility”, the “Solubility in aqueous buffer” value is reported as “poor solubility”. In addition, the “Effect of α1 H-NOX removal on stimulator binding (Ms sGC-NT21 vs Ms sGC-NT13)” value at Ms sGC-NT is on record as ~ 9 fold. Besides, the “Kd^CO/Kd^CO′ cooperativity factor” value on Ms sGC-NT13 [3] is 212 ± 23; at Ms sGC-NT21 [5], 31 ± 5. The EC50 in data set [4] is 300 nM.

Turning to `[C-]#[O+]` [CO], at Bt sGC β1(1–197), the “Fold less tight CO binding than Ms sGC β1(1–380)” value is ~ 8 fold. Besides, the equilibrium dissociation constant (Kd) was 1600 ± 200 nM on Bt sGC β1(1–197) (read-out: Kd^CO, no stimulator, 1 cm cuvette, 0.5 μM protein); 77 ± 7 µM on Ms sGC-NT2 (ref 33); 90 ± 9 µM at Ms sGC-NT2 (ref 43); 260 µM on Hs sGC (full length); around 200 nM at Ms sGC β1(1–380) (absence of the alpha chain); ~200 nM and 200 nM on Ms sGC β1(1–380) (no stimulator, 10 cm cuvette, 0.1 μM protein). Further, the Kd in data set [6] was 50 to 100 µM and 50 to 90 µM; on Bt sGC (full length) [7] (ref 51), 127 µM; on Bt sGC (full length) [7] (ref 76) it was 97 µM; on Bt sGC β1(1–359), 15 ± 4 µM; on Ms sGC-NT13 [3] (read-out: Kd^CO, no stimulator, 1 μM protein) it was 53 ± 4 µM; on Ms sGC-NT21 [5] (read-out: Kd^CO, no stimulator, 10 cm cuvette, 0.1 μM protein), 2200 ± 200 nM. Further, the Kd on Ms sGC-NT19 was 50 ± 3 µM. The “Fold enhancement of CO binding on complete removal of the α1 chain” value on Ms sGC β1(1–380) (vs heterodimeric Ms sGC) is recorded as 265 fold. Besides, at Ms sGC-NT21 [5] (removal of the α1 H-NOX domain), the “Fold tighter CO binding than Ms sGC proteins containing the α1 H-NOX domain” value was 20–40 fold and 24 fold.

Consider `OCc1ccc(-c2nn(Cc3ccccc3)c3ccccc23)o1` [YC-1], for which the dissociation constant Kd is around 8 µM on Bt sGC (full length) [8]; 600 to 1100 nM and ~1000 nM on Ms sGC-NT (Kd, CO complexes (presence of CO), over constructs, Ms sGC-NT13 and Ms sGC-NT21); above 100 µM on Ms sGC α1 PAS; 600 ± 100 nM at Ms sGC-NT21-CO; 800 ± 100 nM on Ms sGC-NT13-CO. Moreover, the “Kint (CO) cooperativity factor” value at Ms sGC-NT21 [1] is 14 and 13.8 ± 0.3; at Ms sGC-NT13 [2] (from global fitting), 19 and 19 ± 2. For the same compound, in “Aqueous solubility”, the “Solubility in aqueous buffer” value is “poor solubility”. The “Effect of α1 H-NOX removal on stimulator binding (Ms sGC-NT21 vs Ms sGC-NT13)” value on Ms sGC-NT is given as ~ 2 fold. Moreover, the “Kint, cooperativity in CO binding” value on Ms sGC β1(1–380) (any of the constructs missing the α1 chain) was ~ 1. Further, in the data set with sGC (in the absence of NO), the “Stimulation of sGC” value is reported as “two- to four-fold”. Further, the “Activation of sGC” value with sGC (synergistically with CO or NO) is “several hundred fold”. The “Shift in Soret band maxima upon YC-1 binding” value in the data set with Ms sGC β1 (1–380) was “not observed”. Further, the “Kd^CO/Kd^CO′ cooperativity factor” value on Ms sGC-NT13 [3] came to 19 ± 3; on Ms sGC-NT21 [5], 11 ± 1. Besides, the figures for the “Binding of YC-1 by fluorescence anisotropy” value in the data set with β1 PAS domain and with lysozyme were “weak signal” and “not for lysozyme”, respectively. Besides, at Ms sGC-NT21 [5] (50 μM YC-1), the “Tightening of the CO dissociation constant upon YC-1 binding” value worked out at 10 fold.
